Laboratory results published in ChEMBL document CHEMBL2311407, “Design and synthesis of diazatricyclodecane agonists of the G-protein-coupled receptor 119” (J Med Chem, 2013).
In brackets after ≈: the same amount, converted by molar mass.

Tests used:
[1] = Thermodynamic solubility of the compound in PBS at pH 1.2; assay type: physicochemical; conditions: read-out: Therm_solubility
[2] = Apparent permeability in MDCK2 cells; assay type: ADME, cell-based, Canis lupus familiaris, MDCK-II; conditions: dog, MDCK
[3] = Apparent intrinsic clearance in human liver microsomes; assay type: ADME, Microsome; conditions: read-out: CLH(app)
[4] = Fraction unbound in Beagle dog plasma; assay type: ADME, cell-free, Canis lupus familiaris
[5] = Fraction unbound in Sprague-Dawley rat plasma; assay type: ADME, cell-free
[6] = Oral bioavailability in Beagle dog at 100 mg/kg administered as spray dried dispersion; assay type: ADME, organism-based, Canis lupus familiaris; conditions: in vivo
Summary of the method: (§1)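 Oral gavage in male beagle dogs at 10, 30 or 100 mg/kg, 5 mL/kg, as 25% spray dried dispersion in 20 mM Tris buffer in 0.5% methylcellulose and 0.5% HPMCAS-HF, pH 7.4. Plasma concentrations are total drug. Values are the mean of two animals. F is based on 1 mg/kg iv dog data.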

[7] = Tmax in Beagle dog at 100 mg/kg, po administered as spray dried dispersion; assay type: ADME, organism-based, Canis lupus familiaris; set-up: dose 100 mg/kg, route oral; conditions: in vivo; summary of the method: as §1
[8] = Cmax in Beagle dog at 100 mg/kg, po administered as spray dried dispersion; assay type: ADME, organism-based, Canis lupus familiaris; set-up: dose 100 mg/kg, route oral; conditions: in vivo; summary of the method: as §1
[9] = AUC in Beagle dog at 100 mg/kg, po administered as spray dried dispersion; assay type: ADME, organism-based, Canis lupus familiaris; set-up: dose 100 mg/kg, route oral; conditions: plasma; summary of the method: as §1
[10] = Oral bioavailability in Beagle dog at 30 mg/kg administered as spray dried dispersion; assay type: ADME, organism-based, Canis lupus familiaris; conditions: in vivo; summary of the method: as §1
[11] = Tmax in Beagle dog at 30 mg/kg, po administered as spray dried dispersion; assay type: ADME, organism-based, Canis lupus familiaris; set-up: dose 30 mg/kg, route oral; conditions: in vivo; summary of the method: as §1
[12] = Cmax in Beagle dog at 30 mg/kg, po administered as spray dried dispersion; assay type: ADME, organism-based, Canis lupus familiaris; set-up: dose 30 mg/kg, route oral; conditions: in vivo; summary of the method: as §1
[13] = AUC in Beagle dog at 30 mg/kg, po administered as spray dried dispersion; assay type: ADME, organism-based, Canis lupus familiaris; set-up: dose 30 mg/kg, route oral; conditions: plasma; summary of the method: as §1
[14] = Oral bioavailability in Beagle dog at 10 mg/kg administered as spray dried dispersion; assay type: ADME, organism-based, Canis lupus familiaris; conditions: in vivo; summary of the method: as §1
[15] = Tmax in Beagle dog at 10 mg/kg, po administered as spray dried dispersion; assay type: ADME, organism-based, Canis lupus familiaris; set-up: dose 10 mg/kg, route oral; conditions: in vivo; summary of the method: as §1
[16] = Cmax in Beagle dog at 10 mg/kg, po administered as spray dried dispersion; assay type: ADME, organism-based, Canis lupus familiaris; set-up: dose 10 mg/kg, route oral; conditions: in vivo; summary of the method: as §1
[17] = AUC in Beagle dog at 10 mg/kg, po administered as spray dried dispersion; assay type: ADME, organism-based, Canis lupus familiaris; set-up: dose 10 mg/kg, route oral; conditions: plasma; summary of the method: as §1
[18] = Oral bioavailability in Beagle dog at 3 mg/kg administered as spray dried dispersion; assay type: ADME, organism-based, Canis lupus familiaris; conditions: in vivo
Summary of the method: (§2)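 Male beagle dogs were dosed po at 3 mg/kg, 0.6 mL/kg, as 25% spray dried dispersion in 20 mM Tris buffer with 0.5% methylcellulose + 0.5% HPMCAS-HF, pH 7.4. Plasma concentrations are total drug. Values are the mean of two animals. F is calculated against 1 mg/kg iv dog data.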

[19] = Tmax in Beagle dog at 3 mg/kg, po administered as spray dried dispersion; assay type: ADME, organism-based, Canis lupus familiaris; set-up: dose 3 mg/kg, route oral; conditions: in vivo; summary of the method: as §2
[20] = Cmax in Beagle dog at 3 mg/kg, po administered as spray dried dispersion; assay type: ADME, organism-based, Canis lupus familiaris; set-up: dose 3 mg/kg, route oral; conditions: in vivo; summary of the method: as §2
[21] = Half life in Beagle dog at 3 mg/kg, po administered as spray dried dispersion; assay type: ADME, organism-based, Canis lupus familiaris; set-up: dose 3 mg/kg, route oral; conditions: in vivo; summary of the method: as §2
[22] = AUC in Beagle dog at 3 mg/kg, po administered as spray dried dispersion; assay type: ADME, organism-based, Canis lupus familiaris; set-up: dose 3 mg/kg, route oral; conditions: plasma; summary of the method: as §2
[23] = Cmax in Beagle dog at 1 mg/kg, iv; assay type: ADME, organism-based, Canis lupus familiaris; set-up: dose 1 mg/kg, route intravenous; conditions: in vivo
Summary of the method: (§3)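 Male beagle dogs received 1 mg/kg iv at 2 mL/kg in 5% dimethylacetamide/75% PEG200/20% (30% SBE-CD). Plasma concentrations are total drug. Values are the mean of two animals.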

[24] = Volume of distribution at steady state in Beagle dog at 1 mg/kg, iv; assay type: ADME, organism-based, Canis lupus familiaris; set-up: dose 1 mg/kg, route intravenous; conditions: in vivo, read-out: Vdss
Summary of the method: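 Male beagle dogs received 1 mg/kg iv at 2 mL/kg in 5% DMA/75% PEG200/20% (30% SBE-CD). Plasma concentrations are reported as total drug. Parameters are means from two animals.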

[25] = Clearance in Beagle dog at 1 mg/kg, iv; assay type: ADME, organism-based, Canis lupus familiaris; set-up: dose 1 mg/kg, route intravenous; conditions: in vivo; summary of the method: as §3
[26] = Half life in Beagle dog at 1 mg/kg, iv; assay type: ADME, organism-based, Canis lupus familiaris; set-up: dose 1 mg/kg, route intravenous; conditions: in vivo; summary of the method: as §3

Cc1c(Oc2ccc(-n3cnnn3)cc2F)ncnc1N1C2CC3CC1CC(C2)N3C(=O)OC1(C)CC1
solubility thermodynamic [1]: 4.8 µg/mL (≈ 9.48 µM) | Papp [2]: 3.5 ×10⁻⁶ cm/s | CLint scaled [3]: < 9.5 mL/min/kg | fraction unbound [4]: 0.014 | fraction unbound [5]: 0.01 | bioavailability [6]: 32% | Tmax [7]: 1.5 h | Cmax [8]: 6030 ng/mL | AUC [9]: 151 µg·h/mL | bioavailability [10]: 54% | Tmax [11]: 1 h | Cmax [12]: 3750 ng/mL | AUC [13]: 76800 ng·h/mL | bioavailability [14]: 87% | Tmax [15]: 1 h | Cmax [16]: 1950 ng/mL | AUC [17]: 41000 ng·h/mL | bioavailability [18]: 60% | Tmax [19]: 1 h | Cmax [20]: 812 ng/mL | half-life [21]: 1200 min | AUC [22]: 8580 ng·h/mL | Cmax [23]: 515 ng/mL | Vd [24]: 3.7 L/kg | clearance [25]: 1.74 mL/min/kg | half-life [26]: 1610 min
